Data set [1] relates to Rattus norvegicus. In words: Antidiabetic activity in Zucker fa/fa rat assessed as reduction in blood glucose AUC at 1 mg/kg, po administered for 1 day followed by OGTT at 1 hr after compound dosing and measured 60 mins post glucose challenge by oral glucose tolerance test. Format: functional, organism-based.
Data set [2] is described as follows: Drug metabolism in mouse hepatocytes assessed as oxidation. Type of data set: ADME, cell-based, Hepatocyte.
Data set [3] can be described thus: Clearance in type 2 diabetes patient. Conditions: human, in vivo. Format: ADME.
Data set [4] in a line: Intrinsic clearance in human microsomes. Format: ADME, Microsome.
Data set [5] can be described thus: Drug metabolism in dog hepatocytes assessed as O-dealkylation. Type of data set: ADME, cell-based, Canis lupus familiaris, Hepatocyte.
Data set [6] is described as follows: Metabolic stability in rat microsomes assessed as compound metabolized after 30 mins. The following applies: read-out: Drug metabolism. Type of data set: ADME, Microsome. The method, boiled down: (§1)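 Compound incubated 30 min with liver microsomes from mouse, rat, dog or human. Percent of compound metabolized recorded, as mean (SEM, n).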
Data set [7] can be described thus: Dissociation constant, pKa of the compound. Type of data set: physicochemical.
Data set [8] can be described thus: Drug metabolism in dog hepatocytes assessed as glucuronidation. Type of data set: ADME, cell-based, Canis lupus familiaris, Hepatocyte.
A short description of data set [9]: Volume of distribution in type 2 diabetes patient. Type of data set: ADME. Conditions: human, in vivo.
The nature of data set [10]: Drug metabolism in rat hepatocytes assessed as O-dealkylation. Type of data set: ADME, cell-based, Hepatocyte.
The nature of data set [11]: Aqueous solubility of the compound at pH 7.4. Type of data set: physicochemical. The gist of the method:
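Solubility was measured by DMSO/aqueous precipitation at pH 7.4 and reported as the last soluble concentration.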

The subject of data set [12] is Rattus norvegicus. In words: Antidiabetic activity in po dosed Zucker fa/fa rat assessed as reduction in blood glucose AUC administered daily for 21 days followed by OGTT at 1 hr after compound dosing and measured 60 mins post glucose challenge by oral glucose tolerance test. Type of data set: functional.
Data set [13] has as its target T1, Free fatty acid receptor 1 (Homo sapiens, UniProt O14842). Nature of the data set: Agonist activity at human GPR40 receptor expressed in HEK293 cells assessed as increase in intracellular calcium flux after 2.5 hrs measured over 3 mins by calcium 4 dye-based FLIPR assay relative to linoleic acid. Type of data set: functional, cell-based. The method, boiled down: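 Human GPR40 calcium flux was read on FLIPR. Percent stimulation is expressed against the response to 100 uM linoleic acid.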

Data set [14] can be described thus: Metabolic stability in dog microsomes assessed as compound metabolized after 30 mins. Format: ADME, Canis lupus familiaris, Microsome. Conditions: read-out: Drug metabolism. The gist of the method: as §1
Data set [15] in a line: Drug metabolism in rat hepatocytes assessed as glucuronidation. Format: ADME, cell-based, Hepatocyte.
Data set [16] in a line: Drug metabolism in dog hepatocytes assessed as oxidation. Type of data set: ADME, cell-based, Canis lupus familiaris, Hepatocyte.
The nature of data set [17]: Drug metabolism in mouse hepatocytes assessed as glucuronidation. Type of data set: ADME, cell-based, Hepatocyte.
A short description of data set [18]: Drug metabolism in mouse hepatocytes assessed as O-dealkylation. Format: ADME, cell-based, Hepatocyte.
The nature of data set [19]: Drug metabolism in rat hepatocytes assessed as oxidation. Type of data set: ADME, cell-based, Hepatocyte.
Data set [20] in a line: Lipophilicity, log P of the compound. Format: physicochemical. The following applies: octanol/water.
A short description of data set [21]: Metabolic stability in mouse microsomes assessed as compound metabolized after 30 mins. Type of data set: ADME, Microsome. The following applies: read-out: Drug metabolism. The method, boiled down: as §1
A short description of data set [22]: Intrinsic clearance in human hepatocytes. Type of data set: ADME, cell-based, Hepatocyte.
The target of data set [23] is T1, Free fatty acid receptor 1. Nature of the data set: Agonist activity at human GPR40 receptor expressed in HEK293 cells assessed as increase in intracellular calcium flux after 2.5 hrs measured over 3 mins by calcium 4 dye-based FLIPR assay. Format: functional, cell-based. The method, boiled down:
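Calcium flux was read by FLIPR in cells carrying recombinant human GPR40. Percent stimulation is relative to the response to 100 µM linoleic acid. EC50 is reported with SEM and n.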
(In general: Calcium flux is commonly read through the fluorescence of an indicator in the cells.)

The nature of data set [24]: Drug metabolism in dog hepatocytes assessed as N-dealkylation. Type of data set: ADME, cell-based, Canis lupus familiaris, Hepatocyte.
For data set [25], the target named is T1, Free fatty acid receptor 1. Nature of the data set: Competitive displacement of [3H]-TAK-875 from full length human recombinant GPR40 expressed in HEK293 cell membranes after 2 hrs by scintillation counting. The gist of the method:
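Binding was measured as competitive inhibition of [3H]-TAK875 (fasiglifam) binding to membranes from cells overexpressing recombinant human GPR40. Ki is reported with SEM and n.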

Data set [26] can be described thus: Drug metabolism in mouse hepatocytes assessed as N-dealkylation. Format: ADME, cell-based, Hepatocyte.
Data set [27] can be described thus: Metabolic stability in human microsomes assessed as compound metabolized after 30 mins. Format: ADME, Microsome. Conditions: read-out: Drug metabolism. The method, boiled down:
as §1

Data set [28] in a line: Drug metabolism in rat hepatocytes assessed as N-dealkylation. Format: ADME, cell-based, Hepatocyte.
Data set [29] in a line: Drug metabolism in mouse hepatocytes assessed as desmethylation. Format: ADME, cell-based, Hepatocyte.
Data set [30] can be described thus: Drug metabolism in rat hepatocytes assessed as desmethylation. Format: ADME, cell-based, Hepatocyte.
Data set [31] in a line: Drug metabolism in dog hepatocytes assessed as desmethylation. Type of data set: ADME, cell-based, Canis lupus familiaris, Hepatocyte.

This note sets out measurements from ChEMBL document CHEMBL4024777, “Discovery of LY3104607: A Potent and Selective G Protein-Coupled Receptor 40 (GPR40) Agonist with Optimized Pharmacokinetic Properties to Support Once Daily Oral Treatment in Patients with Type 2 Diabetes Mellitus” (J Med Chem, 2018).

Converted amounts (≈) assume the structure as drawn. The source made the active and inactive calls. The rule behind the calls is not given here. A value given as a limit tells only on which side of the number the result lay.

T1 sequence (O14842 whole entry): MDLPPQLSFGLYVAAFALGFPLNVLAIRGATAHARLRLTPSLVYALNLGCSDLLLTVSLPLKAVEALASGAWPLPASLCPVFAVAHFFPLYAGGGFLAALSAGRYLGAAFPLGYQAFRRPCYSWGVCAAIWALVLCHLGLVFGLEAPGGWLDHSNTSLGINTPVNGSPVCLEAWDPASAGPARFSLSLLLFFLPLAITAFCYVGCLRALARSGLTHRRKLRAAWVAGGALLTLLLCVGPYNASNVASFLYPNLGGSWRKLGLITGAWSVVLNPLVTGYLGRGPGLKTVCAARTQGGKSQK

With `CC#C[C@@H](CC(=O)O)c1ccc(OCc2ccc(CN3CCC4(C=Cc5ccccc54)CC3)cc2)cc1` [LY2881835], the result with Rattus norvegicus [1] was Active. For the same molecule, the Drug metabolism result in data set [2], in [5], in data set [8], in data set [10], in data set [15] and in data set [16] was “Metabolite_Detected” throughout. Also, the Drug metabolism result in [17], in data set [18] and in data set [19] was “Metabolite_Detected” in each case. In addition, the clearance (usually the volume of plasma or blood freed of the substance per unit of time) in data set [3] was 183 mL/min. The molecule also returned a K in data set [4] of 0.033 h⁻¹. For the same molecule, the metabolised at 0.5 h in [6] came out at 64%; in [14], 65%. Besides, in [7], the pKa (as a rule, the pH at which an ionisable group is half protonated) fell in the range of 4.1 to 8.1. The Vd (commonly a proportionality between amount in the body and measured concentration, not a real space) in data set [9] is 111 L. Further, the solubility – broadly, how much of the substance goes into solution per volume – in data set [11] was in the range of 61 to 80 µM (≈ 30 to 39.3 µg/mL). For the same molecule, in the data set with Rattus norvegicus [12], the ED90 was 1 mg/kg. Also, the %max in data set [13] was found to be 62%.

Regarding `CC#C[C@@H](CC(=O)O)c1ccc(OCc2ccc(N3CCC4(CCc5ccccc54)CC3)s2)cc1`, the Drug metabolism entry in data set [2], in [8], in data set [24], in data set [26], in data set [15] and in data set [16] was “Metabolite_Detected” in each case. The Drug metabolism result in data set [17], in data set [19] and in data set [28] was “Metabolite_Detected” throughout. Further, the clearance in [3] lay in the range of 517 to 717 mL/min. The K in data set [4] worked out at 0.109 h⁻¹; in [22], 0.23 h⁻¹. Moreover, the logP (in general, a log measure of how a compound divides between an organic and an aqueous phase) in data set [20] worked out at 5. The metabolised at 0.5 h in data set [6] came out at 98%; in data set [21] it was 98%; in data set [14] it was 93%; in [27] it was 44%. Besides, in data set [7], the pKa lay in the range of 3.4 to 7.9. For the same molecule, in data set [23], the 50% effective concentration (EC50) – broadly, the concentration at which the effect is half-maximal – turned out to be 8 nM. Besides, the Vd in [9] was 443 to 885 L. For the same molecule, the Ki (in general, a dissociation constant, usually derived from enzyme kinetics or from competition with a known ligand) in [25] was found to be 8.2 nM. The molecule also came in with a solubility in [11] of 70 to 89 µM (≈ 34 to 43.2 µg/mL). Besides, the ED90 in the data set on Rattus norvegicus [12] came to 14.2 mg/kg. For the same molecule, the %max in data set [13] amounted to 50%.

On to `CC#C[C@@H](CC(=O)O)c1ccc(OCc2ccc(CN3CCCc4cccc(OC)c43)s2)cc1`, for which the clearance in data set [3] lay within 183 to 233 mL/min. The Drug metabolism entry in data set [29], in [8], in data set [30], in [15], in data set [17] and in data set [31] was “Metabolite_Detected” in each case. For the same molecule, the K in data set [4] was determined as 0.0048 h⁻¹; in [22], 0.17 h⁻¹. The metabolised at 0.5 h is 62% in [6] and 18% in [14]. Also, the pKa in [7] lay in the range of 3.4 to 6. Moreover, the EC50 in data set [23] turned out to be 3 nM. Besides, in [9], the distribution volume (Vd) is 244 to 358 L. Moreover, the Ki in data set [25] is 27 nM. Also, the solubility in data set [11] was more than 100 µM. Besides, the ED90 in the data set on Rattus norvegicus [12] worked out at 3.3 mg/kg. Also, the %max in data set [13] amounted to 51%.
